ChEMBL document CHEMBL3217465, “Development of a phosphatase-resistant, L-tyrosine derived LPA1/LPA3 dual antagonist” (Medchemcomm, 2011)
The source made the active and inactive calls. No cut-off for these calls is given here.

How the values were obtained:
A-431 = test: Antagonist activity at LPA receptor in human A431 cells assessed as inhibition of LPA-induced intracellular calcium mobilization at 10 uM by Fluo-3 AM-staining based FLIPR assay; type: cell-based
Outline: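 A431 human epithelial carcinoma cells, which express LPA1–3 receptor mRNAs, were tested with the test compound at a single concentration of 10 μM against a single concentration of 1-oleoyl LPA. The read-out was inhibition of LPA-induced intracellular calcium release.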

[1] = target: Lysophosphatidic acid receptor 1 (Homo sapiens, UniProt Q92633); test: Competitive antagonist activity at human LPA1 receptor overexpressed in CHO cells assessed as inhibition of LPA-induced [35S]GTPgammaS binding by liquid scintillation counting; type: functional, cell-based
Lysophosphatidic acid receptor 1, sequence (Q92633 whole entry): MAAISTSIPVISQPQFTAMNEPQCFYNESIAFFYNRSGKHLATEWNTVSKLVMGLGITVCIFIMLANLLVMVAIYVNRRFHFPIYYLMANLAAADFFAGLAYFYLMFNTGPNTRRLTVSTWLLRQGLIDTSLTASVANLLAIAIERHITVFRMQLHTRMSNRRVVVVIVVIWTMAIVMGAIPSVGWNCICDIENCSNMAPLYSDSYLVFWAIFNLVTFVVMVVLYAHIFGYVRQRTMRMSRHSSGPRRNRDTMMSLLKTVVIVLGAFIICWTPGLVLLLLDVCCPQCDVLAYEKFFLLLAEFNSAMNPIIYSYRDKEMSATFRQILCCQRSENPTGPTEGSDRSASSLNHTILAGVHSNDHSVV
Outline: (§1)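 GTP[γ-³⁵S] binding was measured in membrane fractions containing hLPA1 or hLPA3 from over-expressing CHO cells. LPA concentration-effect curves were run at increasing antagonist concentrations, and Schild analysis was derived from these curves.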

[2] = target: T1, Lysophosphatidic acid receptor 3 (Homo sapiens) (UniProt Q9UBY5); test: (§2) Competitive antagonist activity at N-terminal 3XHA-tagged human LPA3 receptor overexpressed in CHO cells assessed as inhibition of LPA-induced [35S]GTPgammaS binding by liquid scintillation counting; type: functional, cell-based; outline: as §1
T1 sequence (whole entry): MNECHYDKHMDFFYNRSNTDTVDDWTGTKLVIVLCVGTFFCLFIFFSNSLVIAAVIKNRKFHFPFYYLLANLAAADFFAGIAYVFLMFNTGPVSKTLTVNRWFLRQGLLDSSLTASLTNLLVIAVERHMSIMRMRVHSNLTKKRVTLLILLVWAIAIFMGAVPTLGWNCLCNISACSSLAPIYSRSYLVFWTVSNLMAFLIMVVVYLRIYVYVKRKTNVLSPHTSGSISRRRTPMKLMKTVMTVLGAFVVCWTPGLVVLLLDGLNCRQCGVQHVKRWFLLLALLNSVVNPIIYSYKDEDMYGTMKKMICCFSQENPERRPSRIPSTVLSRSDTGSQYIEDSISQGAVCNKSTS

[3] = target: T2, Lysophosphatidic acid receptor 3 (Homo sapiens, UniProt Q9UBY5); test: as §2; type: functional, cell-based; outline: as §1
T2 sequence (Q9UBY5 whole entry): T1 sequence (whole entry)

[4] = target: Lysophosphatidic acid receptor 1/lysophosphatidic acid receptor 3 (Rattus norvegicus, UniProt Q8K5E0+P61794); test: Antagonist activity at LPAR1/LPAR3 in rat glioma C62B cells assessed as inhibition of LPA-induced reduction in isoproterenol-stimulated [3H]cAMP accumulation by liquid scintillation counting; type: functional, cell-based
Outline: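 C62B cells were grown to confluence and labelled with [³H]adenine for 1 h to label ATP pools. They were then stimulated for 2 min with isoproterenol (10 μM), with or without 18:1 LPA (100 nM), and with or without antagonist. Antagonist was given at increasing concentrations to obtain dose-response curves of the block of LPA inhibition of cAMP accumulation.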

[5] = target: T3, Lysophosphatidic acid receptor 3 (Rattus norvegicus) (UniProt Q8K5E0); test: Antagonist activity at LPAR3 in rat glioma C62B cells assessed as inhibition of LPA3 agonist-induced reduction in isoproterenol-stimulated [3H]cAMP accumulation by liquid scintillation counting; type: functional, cell-based
T3 sequence (whole entry): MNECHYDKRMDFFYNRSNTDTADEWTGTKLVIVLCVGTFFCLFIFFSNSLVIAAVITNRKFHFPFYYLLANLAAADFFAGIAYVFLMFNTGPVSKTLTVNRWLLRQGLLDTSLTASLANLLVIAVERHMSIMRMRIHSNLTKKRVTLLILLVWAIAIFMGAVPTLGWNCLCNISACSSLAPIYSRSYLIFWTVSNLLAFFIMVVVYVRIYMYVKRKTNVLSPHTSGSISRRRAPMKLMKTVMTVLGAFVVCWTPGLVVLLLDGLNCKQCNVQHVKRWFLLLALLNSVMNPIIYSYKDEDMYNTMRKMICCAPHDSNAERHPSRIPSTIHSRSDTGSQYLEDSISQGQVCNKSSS

[6] = Half life in Wistar rat at 20 mg/kg, iv by LC-MS/MS analysis; type: ADME, organism-based; design: dose 20 mg/kg, route intravenous; details: in vivo
[7] = target: Lysophosphatidic acid receptor 2 (Homo sapiens) (UniProt Q9HBW0); test: Antagonist activity at LPAR2 receptor (unknown origin) assessed as inhibition of LPA-induced [35S]GTPgammaS binding by liquid scintillation counting; type: functional
Lysophosphatidic acid receptor 2 (Homo sapiens), sequence (Q9HBW0 whole entry): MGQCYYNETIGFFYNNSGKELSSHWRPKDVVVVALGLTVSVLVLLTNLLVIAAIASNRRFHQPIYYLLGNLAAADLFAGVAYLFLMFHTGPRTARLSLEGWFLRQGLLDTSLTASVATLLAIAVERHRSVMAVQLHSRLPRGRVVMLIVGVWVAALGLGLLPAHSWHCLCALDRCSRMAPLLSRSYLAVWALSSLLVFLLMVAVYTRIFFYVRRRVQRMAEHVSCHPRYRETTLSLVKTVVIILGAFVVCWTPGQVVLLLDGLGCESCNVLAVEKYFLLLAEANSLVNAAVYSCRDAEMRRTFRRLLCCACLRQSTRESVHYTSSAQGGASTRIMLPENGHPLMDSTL

inhibition [1] | inhibition [2] | Ki [1] | Ki [3] | SMILES | inhibition (A-431) | also measured
 |  |  |  | CCCCCCCCCCCCCCCC(=O)N[C@@H](/C=C(\F)P(=O)(O)O)Cc1ccc(OCc2cc(OCC(F)(F)F)ccn2)cc1 | Active | 
Active | Active |  |  | Cc1noc(-c2ccc(CSCCC(=O)O)cc2)c1NC(=O)OC(C)c1ccccc1Cl (stereo not given) |  | 
Dose-dependent effect | Dose-dependent effect | 143 nM | 512 nM | CCCCCCCCCCCCCCCC(=O)N[C@@H](/C=C/P(=O)(O)O)Cc1ccc(OCc2cc(OCC(F)(F)F)ccn2)cc1 | Active | Ki [4]: 11 nM; inhibition [5]: Dose-dependent effect; half-life [6]: 1.5 h; inhibition [7]: inactive
 |  |  |  | CCCCCCCCCCCCCCCC(=O)N[C@H](Cc1ccc(OCc2cc(OCC(F)(F)F)ccn2)cc1)CC(F)P(=O)(O)O (stereo not given in full) | Active | 
 |  | 84 nM | 48 nM | CCCCCCCCCCCCCCCCCC(=O)N[C@@H](COP(=O)(O)O)Cc1ccc(OCc2cc(OCC(F)(F)F)ccn2)cc1 |  | 
